# High-throughput results from PubChem BioAssay.
# Most compounds without a hit are left out; they make up all but 9.8% or so of the library.
# WT yeast gro inh: growth inhibition of WT strain, primary screen, mitochondrial fusion inhibitor project, WT and mutant strains, chemical genetic. 190,000 compounds, 2.1% hits. mitochondrial fusion phenotypic screen. inhibition, % at 10 µM; in the data active = inhibition above about 58%; tested in S. cerevisiae
# Calpain2 inh: inhibitors of pig calpain II, primary screen, biochemical, fluorogenic peptide substrate, 1536-well; purified calpain II, 30 min; 220,000 compounds, 0.37% hits; inhibition, % at 16 µM;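 active = inhibition above about 50%, limit read from the data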
# PMI activator: activators of human PMI, primary screen, biochemical, fluorescence intensity, near-Km mannose 6-phosphate. purified human PMI, coupled resazurin fluorescence, 20 min; active compounds read high; 1 = vehicle control, 0 substrate-free wells. activation factor at 20 µM. 190,000 compounds, 0.005% hits. AID 1214, 2008;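 active = activation factor of 2 or more at 20 µM, relative to plate controls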
# Target sequence (P34949 whole entry, looked up): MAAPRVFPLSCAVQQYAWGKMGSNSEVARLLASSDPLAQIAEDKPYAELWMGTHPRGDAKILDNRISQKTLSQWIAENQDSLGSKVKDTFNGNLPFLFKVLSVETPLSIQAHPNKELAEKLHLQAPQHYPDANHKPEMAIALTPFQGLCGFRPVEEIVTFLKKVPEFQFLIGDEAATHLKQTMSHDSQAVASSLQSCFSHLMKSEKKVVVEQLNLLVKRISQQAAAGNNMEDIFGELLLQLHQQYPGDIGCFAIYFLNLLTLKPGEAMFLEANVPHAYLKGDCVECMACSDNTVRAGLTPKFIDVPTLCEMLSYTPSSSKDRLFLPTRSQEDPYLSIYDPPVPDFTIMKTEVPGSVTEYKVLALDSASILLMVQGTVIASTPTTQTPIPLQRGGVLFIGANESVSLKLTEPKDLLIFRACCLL
# Lmaj promast: Leishmania major promastigote growth inhibition, primary screen. Leishmania major promastigotes, resazurin fluorescence viability. AID 1063, 2008. 200,000 compounds, 9% hits. inhibition, % at 10 µM; in the data active = inhibition above about 50%;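 also: promastigotes grown with compound for 44 hours at 28 °C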
# PMI act hi M6P: human PMI activators, high substrate, primary screen, biochemical, fluorescence intensity, near-saturating mannose 6-phosphate; Mannose-6-phosphate isomerase (Homo sapiens), P34949; coupled PMI enzyme assay, resazurin fluorescence, 20 min; active compounds read high; 1 = untreated enzyme, 0 = substrate-free blank; activation factor at 20 µM; 190,000 compounds, 0.34% hits;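 active = activation factor of 2 or more at 20 µM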
#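 test system = human PMI in coupled enzyme assay | medium = HEPES-buffered pH 7.4 with magnesium and detergent | also added = 1.0 mM mannose-6-phosphate substrate with 0.22 mM NADP+ | compound = 20 µM single dose | times = 20 min incubation at room temperature | measured by = resorufin fluorescence (Ex 544/Em 590 nm) from resazurin via diaphorase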
# Rad51 HR inh: human RAD51 strand exchange inhibitors, primary screen, biochemical, fluorescence; AID 1385, 2008; inhibition, % at 10 µM; hRad51 DNA strand exchange, fluorescence dequenching; DNA repair protein RAD51 homolog 1 (Homo sapiens), Q06609; 200,000 compounds, 0.085% hits;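 active = inhibition above 40% at the single screening dose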
#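 Read-out basis: percent inhibition relative to plate controls and blanks / Assay system: human Rad51 nucleoprotein filaments preassembled on unlabelled ssDNA / Timing: filaments 15 min 37 °C, then compound 30 min / Control set: per-plate controls and blanks / Technique: fluorescence dequenching at 485/520 nm / Compound: 10 µM final, single point / Also added: Fluorescein- and BHQ1-tagged 47-mer duplex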
# Hits are given with their value; – = inactive; · = no result shown.
SMILES,WT yeast gro inh,Calpain2 inh,PMI activator,Lmaj promast,PMI act hi M6P,Rad51 HR inh
Nc1nonc1C(=O)NCCNS(=O)(=O)c1ccc(F)cc1,–,–,–,–,–,–
CCN(CC)S(=O)(=O)c1cccc(-c2nnc(SCC(=O)c3ccc(Cl)s3)n2C)c1,·,–,–,78,–,–
C=C(C)C1CC=C(C)/C(=N/NC(=O)c2ccccc2[N+](=O)[O-])C1 (stereo not drawn),–,–,–,63,–,–
CN(CC(=O)OCC(=O)c1c(N)n(C)c(=O)n(C)c1=O)S(=O)(=O)c1ccc(Cl)cc1,–,–,–,–,–,–
Cc1cc(C)nc(NC(=NCCc2c[nH]c3ccccc23)NC(=O)C(C)(C)C)n1,·,–,·,·,·,·
CC(C)Cn1c(N)c(C(=O)COC(=O)c2cc(-c3ccco3)nc3ccccc23)c(=O)n(C)c1=O,–,–,–,77,–,·
Cc1ccc(C)c(N2C(=O)c3ccc(C(=O)OCC(=O)c4c(N)n(C)c(=O)n(C)c4=O)cc3C2=O)c1,–,–,–,51,–,·
COc1cc([N+](=O)[O-])ccc1NC(=O)CN1CCOCC1,–,–,–,–,–,–
CC1=Nc2ccccc2/C1=C\c1sc(Nc2ccc(C)cc2)nc1O,61,–,–,73,–,–
CCc1nc2oc3ccccc3c(=O)c2c(=O)n1Cc1ccccc1,–,–,–,–,–,–
Cc1ccc(C(=O)/C=C\C(=O)c2ccc(C)cc2)cc1,–,–,–,100,–,–
COc1ccc(C)cc1NC(=O)C(OC(=O)CNC(=O)c1cc(C)cc(C)c1)c1ccccc1 (stereo not drawn),–,–,–,–,–,–
CCOc1ccccc1NC(=O)C(NCC1CCCCC1)c1ccccc1 (stereo not drawn),73.9,–,–,–,–,–
COc1ccc(OC)c(NC(=O)c2cc3c(Cl)nc4ccccc4c3s2)c1,–,–,–,72,–,–
CCC(CO)NCC#Cc1ccccc1 (stereo not drawn),–,–,–,–,–,–
CCCC(=O)Nc1ccc(C(=O)n2ccc(C)n2)cc1,–,–,–,–,–,–
CC1=C(C(=O)OCC(C)C)C(c2cc3c(cc2Br)OCO3)NC(=O)N1C (stereo not drawn),–,–,–,–,–,–
Cc1cccc2c(C(=O)N3CCN(C(=O)c4ccco4)CC3)cc(-c3cccc(Br)c3)nc12,81,–,–,–,–,–
CC(C)C[C@H](NC(=O)c1nc[nH]c1C(=O)NCc1ccccc1)C(=O)OC(C)(C)C,–,60,–,–,–,–
Cn1c(-c2ccc3c(c2)OCO3)cnc1NCc1ccc(Cl)cc1,–,–,–,92,–,–
CNc1cc(CSC)nc(SCc2ccc(Cl)cc2Cl)n1,85,–,–,–,–,–
COc1ccc(C(=O)Nc2nc3cc4c(cc3s2)OCCO4)c(OC)c1,·,–,·,·,·,·
CC(C)(C)c1ccc(-c2noc(-c3ccno3)n2)cc1,·,–,·,·,·,–
COc1cccc(C2CC(c3c(-c4ccccc4)c4cc(Cl)ccc4[nH]c3=O)=NN2S(C)(=O)=O)c1OC (stereo not drawn),–,–,–,99.9,–,–
Cc1ccc2c(ccc(=S)n2C)c1,–,–,–,–,2.7,–
SMILES,WT yeast gro inh,Calpain2 inh,PMI activator,Lmaj promast,PMI act hi M6P,Rad51 HR inh
COc1cc(CNCCN(C)C)c(Br)cc1OC1CCCC1,–,–,–,–,–,·
Cc1ccc(-c2csc(NC(=O)CSc3nc4ccccc4c(=O)n3CCCN(C)C)n2)cc1,82.5,–,–,100.5,–,–
Oc1ccc(Br)cc1C=Nc1ccc2c3c(cccc13)CC2,–,–,–,71,–,–
CCOC(=O)c1ccc(NC(=O)CN2C(=O)NC3(CCC(C)CC3)C2=O)cc1 (stereo not drawn),–,–,–,–,–,–
O=C(N/N=C/c1ccncc1)c1cccc(NC(=O)c2ccccc2Cl)c1,–,–,–,62,–,–
COCCNC(=O)COC(=O)c1ccc(OCC(=O)Nc2ccccc2OC)c(OC)c1,–,–,–,–,–,–
Nc1nc(CN2CCC(Cc3ccccc3)CC2)nc(Nc2ccccc2)n1,–,–,–,100.3,–,–
O=C(NCCCN1CCOCC1)c1cccc(S(=O)(=O)N2CCc3ccccc3C2)c1,–,–,–,–,–,–
CCCCNCC(O)(c1ccc(Cl)cc1)c1ccc(Cl)cc1,–,–,–,90.0,–,–
O=C(/C=C/c1cccc(OCc2ccccc2)c1)c1cccnc1,–,–,–,99.7,–,–
CCn1c2ccccc2c2nnc(SCC(=O)NC3CCS(=O)(=O)C3)nc21 (stereo not drawn),–,–,–,–,–,·
N#Cc1cc(C(=O)Cc2ccccc2)c[nH]1,–,–,–,–,–,–
CC(C)c1ccc(NC(=O)NC2CC3CCC(C2)N3Cc2cccs2)cc1 (stereo not drawn),–,–,–,73,–,–
COc1ccc(/C=N/NC(=O)CN(Cc2ccccc2)S(=O)(=O)c2ccc3c(c2)OCCO3)cc1,–,–,–,90.4,–,·
CN(CC(=O)O/N=C(\N)c1cccc([N+](=O)[O-])c1)S(=O)(=O)c1ccccc1,58,–,–,–,–,–
CCOc1ccc(CN2CCN(Cc3cnc(-c4ccccc4)s3)CC2CCO)cc1 (stereo not drawn),–,–,–,86.2,–,–
O=C(Nc1ccc(-c2nc3ccccc3[nH]2)cc1)C1CCCO1 (stereo not drawn),68.8,–,–,–,–,–
Cc1ccc(NC(=O)OCCN2CCN(Cc3ccccc3)CCC2=O)cc1,–,–,–,74,–,–
CC1CC(C)CN(Cc2nc(N)nc(Nc3ccc4ccccc4c3)n2)C1 (stereo not drawn),–,–,–,94.8,–,–
O=C1c2cccc3c([N+](=O)[O-])ccc(c23)C(=O)N1Cc1cccnc1,64.4,–,–,99.9,–,–
CC(=O)c1ccc(Nc2c3c(nc4ccccc24)CCCC3)cc1,·,–,·,·,·,·
Cc1ccccc1CC1(CO)CCCN(Cc2c(C)nn(C)c2Cl)C1 (stereo not drawn),–,–,–,–,–,–
CCSCc1nnc(SCC(=O)Nc2ccc(F)cc2)n1CC,–,–,–,–,–,–
COc1ccc(Cn2c(O)c(C=Nc3ccc(C)cc3)c3ccccc3c2=O)cc1,–,–,–,92.3,–,–
C/C(NC1CCCCC1)=C(/C#N)C(=O)NCCN1CCOCC1,–,–,–,50.0,–,–
COc1ccccc1Oc1ccc(S(=O)(=O)NCc2ccccn2)cc1,–,–,–,52,–,–
COC(=O)c1ccc(NC(=O)Cc2ccccc2)cc1,–,–,–,76,–,–
